Source: ChEMBL document CHEMBL3826901, “Design, synthesis, and mode of action studies of a mitomycin tetramer inducing double activations with a single probe” (Bioorg Med Chem, 2016)

Experiments:
Escherichia coli [1] = experiment: Induction of interstrand cross-linking in EcoR1-linearized Escherichia coli pBR322 plasmid DNA at 0.20 mM after 2 hrs using 5 equiv of Et3P by ethidium bromide staining based alkaline agarose gel electrophoresis
Procedure, shortened: (§1)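 EcoRI-linearized pBR322 DNA in aqueous Tris-HCl pH 7.4 was N2-deaerated for 15 min. Mitomycin (from 5 mM DMSO stock) and Et3P (5 equiv) were added, then incubated 2 h at room temperature. Purified DNA was run on a denaturing alkaline agarose gel (40 mM NaOH, 1 mM EDTA) with a HindIII-digested λ marker. The gel was neutralized and ethidium bromide-stained, and the cross-linked band quantified.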

[2] = Prodrug activation in Tris HCl methanolic solution at pH 7.4 using 5 equiv of Et3P by UV-visible spectrophotometry; details: buffer
[3] = Prodrug activation in Tris HCl methanolic solution at 0.015 mM at pH 7.4 using 10 equiv of Et3P by UV-visible spectrophotometry; details: buffer, pH 7.4, 15 µM
Procedure, shortened: (§2)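 Mitomycin (from 1.0 mM methanolic stock) was in 0.1 M Tris-HCl methanolic buffer, 'pH' 7.4, at 25 °C. Nucleophile was added from methanolic stock (final 0.06–1.5 mM). UV-vis scans (200–500 nm) ran beyond two half-lives. Pseudo-first-order kobs and t1/2 were derived from 370 nm absorbance. Final 'pH' was within ±0.1 units. Runs were in duplicate and averaged.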

[4] = Prodrug activation in Tris HCl methanolic solution assessed as half-life at 0.015 mM at pH 7.4 using 10 equiv of Et3P by UV-visible spectrophotometry; details: buffer, pH 7.4, 15 µM; procedure, shortened: as §2
[5] = Prodrug activation in Tris HCl methanolic solution assessed as half-life at 0.015 mM at pH 7.4 using 20 equiv of L-DTT by UV-visible spectrophotometry; details: buffer, pH 7.4, 15 µM; procedure, shortened: as §2
[6] = Prodrug activation in Tris HCl methanolic solution at 0.015 mM at pH 7.4 using 50 equiv of Et3P by UV-visible spectrophotometry; details: buffer, pH 7.4, 15 µM; procedure, shortened: as §2
[7] = Prodrug activation in Tris HCl methanolic solution assessed as half-life at 0.015 mM at pH 7.4 using 5 equiv of Et3P by UV-visible spectrophotometry; details: buffer, pH 7.4, 15 µM; procedure, shortened: as §2
[8] = Prodrug activation in Tris HCl methanolic solution assessed as half-life at 0.015 mM at pH 7.4 using 10 equiv of L-DTT by UV-visible spectrophotometry; details: buffer, pH 7.4, 15 µM; procedure, shortened: as §2
[9] = Prodrug activation in Tris HCl methanolic solution at 0.015 mM at pH 7.4 using 20 equiv of Et3P by UV-visible spectrophotometry; details: buffer, pH 7.4, 15 µM; procedure, shortened: as §2
Escherichia coli [10] = experiment: Induction of interstrand cross-linking in EcoR1-linearized Escherichia coli pBR322 plasmid DNA at 0.050 mM after 2 hrs using 5 equiv of Et3P by ethidium bromide staining based alkaline agarose gel electrophoresis; procedure, shortened: as §1
[11] = Prodrug activation in Tris HCl methanolic solution at 0.015 mM at pH 7.4 using 20 equiv of L-DTT by UV-visible spectrophotometry; details: buffer, pH 7.4, 15 µM; procedure, shortened: as §2
Escherichia coli [12] = experiment: Induction of interstrand cross-linking in EcoR1-linearized Escherichia coli pBR322 plasmid DNA at 0.10 mM after 2 hrs using 5 equiv of Et3P by ethidium bromide staining based alkaline agarose gel electrophoresis; procedure, shortened: as §1
[13] = Prodrug activation in Tris HCl methanolic solution assessed as half-life at 0.015 mM at pH 7.4 using 50 equiv of Et3P by UV-visible spectrophotometry; details: buffer, pH 7.4, 15 µM; procedure, shortened: as §2
[14] = Prodrug activation in Tris HCl methanolic solution assessed as half-life at 0.015 mM at pH 7.4 using 20 equiv of GSH by UV-visible spectrophotometry; details: pH 7.4, 15 µM; procedure, shortened: as §2
[15] = Prodrug activation in Tris HCl methanolic solution assessed as half-life at 0.015 mM at pH 7.4 using 20 equiv of Et3P by UV-visible spectrophotometry; details: buffer, pH 7.4, 15 µM; procedure, shortened: as §2
[16] = Prodrug activation in Tris HCl methanolic solution at 0.015 mM at pH 7.4 using 20 equiv of GSH by UV-visible spectrophotometry; details: buffer, pH 7.4, 15 µM; procedure, shortened: as §2
[17] = Prodrug activation in Tris HCl methanolic solution at 0.015 mM at pH 7.4 using 10 equiv of L-DTT by UV-visible spectrophotometry; details: buffer, pH 7.4, 15 µM; procedure, shortened: as §2
Escherichia coli [18] = experiment: Induction of interstrand cross-linking in EcoR1-linearized Escherichia coli pBR322 plasmid DNA at 0.025 mM after 2 hrs using 5 equiv of Et3P by ethidium bromide staining based alkaline agarose gel electrophoresis; procedure, shortened: as §1
[19] = Prodrug activation in Tris HCl methanolic solution at 0.015 mM at pH 7.4 using 5 equiv of Et3P by UV-visible spectrophotometry; details: buffer, pH 7.4, 15 µM; procedure, shortened: as §2
[20] = Prodrug activation in Tris HCl methanolic solution at 0.03 mM at pH 7.4 using 5 equiv of Et3P by UV-visible spectrophotometry; details: buffer, pH 7.4, 30 µM; procedure, shortened: as §2
[21] = Prodrug activation in Tris HCl methanolic solution at 0.030 mM at pH 7.4 using 10 equiv of Et3P by UV-visible spectrophotometry; details: buffer, pH 7.4, 30 µM; procedure, shortened: as §2

## CO[C@@]12[C@H](COC(N)=O)C3=C(C(=O)C(C)=C(N)C3=O)N1C[C@@H]1N[C@@H]12 [MITOMYCIN]
Escherichia coli [1]
  Activity: 2%
[2]
  Drug metabolism: metabolite_notdetected

## CO[C@@]12[C@H](COC(N)=O)C3=C(C(=O)C(C)=C(NCC(CNC4=C(C)C(=O)C5=C(C4=O)[C@@H](COC(N)=O)[C@@]4(OC)[C@H]6N[C@H]6CN54)SSC(CNC4=C(C)C(=O)C5=C(C4=O)[C@@H](COC(N)=O)[C@@]4(OC)[C@H]6N[C@H]6CN54)CNC4=C(C)C(=O)C5=C(C4=O)[C@@H](COC(N)=O)[C@@]4(OC)[C@H]6N[C@H]6CN54)C3=O)N1C[C@@H]1N[C@@H]12 (some centres undefined)
[3]
  K: 1.3 day⁻¹
[4]
  t1/2: 12.7 h
[5]
  t1/2: 12.7 h
[6]
  K: 6.9 day⁻¹
[7]
  t1/2: 23 h
[8]
  t1/2: 24 h
[9]
  K: 2.9 day⁻¹
Escherichia coli [10]
  Activity: 41%
[11]
  K: 1.3 day⁻¹
Escherichia coli [12]
  Activity: 51%
Escherichia coli [1]
  Activity: 68%
[13]
  t1/2: 2.4 h
[14]
  t1/2: 16.6 h
[15]
  t1/2: 5.76 h
[16]
  K: 1 day⁻¹
[17]
  K: 0.69 day⁻¹
Escherichia coli [18]
  Activity: 17%
[19]
  K: 0.72 day⁻¹

## CO[C@@]12[C@H](COC(N)=O)C3=C(C(=O)C(C)=C(NCC(O)CNC4=C(C)C(=O)C5=C(C4=O)[C@@H](COC(N)=O)[C@@]4(OC)[C@H]6N[C@H]6CN54)C3=O)N1C[C@@H]1N[C@@H]12 (some centres undefined)
Escherichia coli [12]
  Activity: 5%
[20]
  Drug metabolism: metabolite_notdetected

## CO[C@@]12[C@H](COC(N)=O)C3=C(C(=O)C(C)=C(NCC4CCC(CNC5=C(C)C(=O)C6=C(C5=O)[C@@H](COC(N)=O)[C@@]5(OC)[C@H]7N[C@H]7CN65)SS4)C3=O)N1C[C@@H]1N[C@@H]12 (some centres undefined)
Escherichia coli [12]
  Activity: 40.5%
[21]
  K: 1.35 day⁻¹
